Measurements taken from ChEMBL document CHEMBL1153156, “Pyrrole derivatives as potent inhibitors of lymphocyte-specific kinase: Structure, synthesis, and SAR” (Bioorg Med Chem Lett, 2010).

Experiments:
[1] = biological target: Tyrosine-protein kinase Lck (Homo sapiens) (UniProt P06239); experiment: Inhibition of human recombinant Lck expressed in insect cells by Packard topcount method
How it was run: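 Lck (5 ng/well) incubated with compound in 50 mM Hepes, 50 mM KCl, 25 mM MgCl₂, 5 mM MnCl₂, Na₃VO₄, 0.01% CHAPS, 1 mM DTT. Poly(Glu-Tyr) 4:1 substrate, ATP and ³³P-ATP added; 25 °C, 60 min. Stopped with 100 mM phosphoric acid, filtered onto membrane, scintillation counted. IC₅₀ from eight-point half-log curves; mean of at least two independent experiments.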

[2] = Immunosuppressive activity in C57BL6/J mouse T cells cocultured with mitomycin C-treated BALB/c spleen cells assessed as inhibition of [3H]thymidine incorporation after 72 hrs by mixed lymphocyte reaction assay; type: functional
How it was run: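 Nylon-wool-purified splenic and lymph node T cells from C57BL/6 mice (3 × 10⁵/well) cocultured with mitomycin-C-treated BALB/c spleen cells (2 × 10⁵/well), 37 °C, 5% CO₂, 72 h. Compounds added at culture start. ³H-thymidine pulse for last 4 h, incorporation counted. IC₅₀ from nine-point half-log concentration–response curves; mean of at least two independent experiments.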

[3] = biological target: T1, Tyrosine-protein kinase ZAP-70 (Homo sapiens, UniProt P43403); experiment: Inhibition of ZAP70
T1 sequence (P43403 whole entry): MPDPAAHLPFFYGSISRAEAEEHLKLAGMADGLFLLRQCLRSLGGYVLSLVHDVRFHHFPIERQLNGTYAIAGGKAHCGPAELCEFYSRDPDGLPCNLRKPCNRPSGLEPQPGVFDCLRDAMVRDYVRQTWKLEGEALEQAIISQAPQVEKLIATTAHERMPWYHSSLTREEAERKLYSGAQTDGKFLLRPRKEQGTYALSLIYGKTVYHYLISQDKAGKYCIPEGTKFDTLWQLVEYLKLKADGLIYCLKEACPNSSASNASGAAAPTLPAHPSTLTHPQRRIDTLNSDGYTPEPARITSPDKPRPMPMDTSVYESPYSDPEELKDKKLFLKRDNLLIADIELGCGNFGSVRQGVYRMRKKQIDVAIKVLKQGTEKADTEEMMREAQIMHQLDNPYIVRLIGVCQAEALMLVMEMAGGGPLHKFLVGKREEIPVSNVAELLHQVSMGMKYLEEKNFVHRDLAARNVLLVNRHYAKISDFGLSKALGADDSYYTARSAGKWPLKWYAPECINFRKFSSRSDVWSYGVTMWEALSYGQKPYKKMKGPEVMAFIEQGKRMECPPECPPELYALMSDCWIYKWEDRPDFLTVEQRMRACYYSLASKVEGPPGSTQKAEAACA

[4] = Inhibition of CAMK2
[5] = Selectivity ratio of IC50 for Csk to IC50 for human recombinant Lck
[6] = biological target: Cyclin-dependent kinase 1 (Homo sapiens, UniProt P06493); experiment: Inhibition of CDK1
Chain of Cyclin-dependent kinase 1 (P06493 whole entry): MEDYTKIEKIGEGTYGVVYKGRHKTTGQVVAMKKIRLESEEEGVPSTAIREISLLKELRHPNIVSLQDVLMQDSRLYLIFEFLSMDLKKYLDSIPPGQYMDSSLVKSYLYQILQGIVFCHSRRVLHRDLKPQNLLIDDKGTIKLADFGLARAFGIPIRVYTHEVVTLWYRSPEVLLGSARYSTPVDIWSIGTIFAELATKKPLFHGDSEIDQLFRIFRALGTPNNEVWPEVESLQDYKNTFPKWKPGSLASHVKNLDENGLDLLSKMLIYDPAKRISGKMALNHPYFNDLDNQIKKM

[7] = biological target: RAC-alpha serine/threonine-protein kinase (Homo sapiens, UniProt P31749); experiment: Inhibition of PKB
Chain of RAC-alpha serine/threonine-protein kinase (P31749 whole entry): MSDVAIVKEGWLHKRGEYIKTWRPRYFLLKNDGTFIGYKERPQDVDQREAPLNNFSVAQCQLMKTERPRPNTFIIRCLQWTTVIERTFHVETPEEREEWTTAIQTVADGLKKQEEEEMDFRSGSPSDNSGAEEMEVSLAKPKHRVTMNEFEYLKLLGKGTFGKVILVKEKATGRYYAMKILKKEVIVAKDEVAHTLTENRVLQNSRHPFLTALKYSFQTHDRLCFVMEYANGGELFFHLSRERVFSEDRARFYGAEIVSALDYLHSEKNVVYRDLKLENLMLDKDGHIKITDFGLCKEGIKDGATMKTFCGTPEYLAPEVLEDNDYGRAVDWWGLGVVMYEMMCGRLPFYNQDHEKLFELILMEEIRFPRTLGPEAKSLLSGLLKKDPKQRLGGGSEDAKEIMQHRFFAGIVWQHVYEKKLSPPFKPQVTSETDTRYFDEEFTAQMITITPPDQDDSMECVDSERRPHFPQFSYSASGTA

[8] = biological target: Tyrosine-protein kinase CSK (Homo sapiens, UniProt P41240); experiment: Inhibition of Csk
Chain of Tyrosine-protein kinase CSK (P41240 whole entry): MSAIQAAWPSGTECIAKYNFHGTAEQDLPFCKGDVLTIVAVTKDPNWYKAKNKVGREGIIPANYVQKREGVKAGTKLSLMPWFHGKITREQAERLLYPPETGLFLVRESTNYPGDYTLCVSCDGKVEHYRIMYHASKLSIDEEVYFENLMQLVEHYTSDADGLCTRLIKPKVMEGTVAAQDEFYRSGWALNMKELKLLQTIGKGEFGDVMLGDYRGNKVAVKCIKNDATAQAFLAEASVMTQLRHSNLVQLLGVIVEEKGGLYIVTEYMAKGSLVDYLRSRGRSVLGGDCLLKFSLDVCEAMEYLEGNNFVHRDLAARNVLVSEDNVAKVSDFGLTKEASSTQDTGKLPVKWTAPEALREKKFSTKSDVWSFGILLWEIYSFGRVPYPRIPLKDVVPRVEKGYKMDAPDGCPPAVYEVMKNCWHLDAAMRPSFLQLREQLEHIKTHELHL

[9] = biological target: Dual specificity mitogen-activated protein kinase kinase 1 (Homo sapiens, UniProt Q02750); experiment: Inhibition of MEK1
Chain of Dual specificity mitogen-activated protein kinase kinase 1 (Q02750 whole entry): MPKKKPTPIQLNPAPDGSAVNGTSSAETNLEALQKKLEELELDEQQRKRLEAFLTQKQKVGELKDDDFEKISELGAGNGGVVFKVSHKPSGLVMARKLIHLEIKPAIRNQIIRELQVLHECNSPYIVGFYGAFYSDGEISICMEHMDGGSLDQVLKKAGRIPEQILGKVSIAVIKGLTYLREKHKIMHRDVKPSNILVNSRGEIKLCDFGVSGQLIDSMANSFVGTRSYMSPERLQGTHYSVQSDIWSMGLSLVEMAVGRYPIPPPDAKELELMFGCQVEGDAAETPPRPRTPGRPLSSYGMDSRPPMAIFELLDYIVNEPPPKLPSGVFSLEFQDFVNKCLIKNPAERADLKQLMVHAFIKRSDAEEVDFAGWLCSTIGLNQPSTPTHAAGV

[10] = Inhibition of PKC
[11] = Selectivity ratio of IC50 for Src to IC50 for human recombinant Lck
[12] = biological target: Tyrosine-protein kinase ABL1 (Homo sapiens, UniProt P00519); experiment: Inhibition of Abl
Chain of Tyrosine-protein kinase ABL1 (P00519 whole entry): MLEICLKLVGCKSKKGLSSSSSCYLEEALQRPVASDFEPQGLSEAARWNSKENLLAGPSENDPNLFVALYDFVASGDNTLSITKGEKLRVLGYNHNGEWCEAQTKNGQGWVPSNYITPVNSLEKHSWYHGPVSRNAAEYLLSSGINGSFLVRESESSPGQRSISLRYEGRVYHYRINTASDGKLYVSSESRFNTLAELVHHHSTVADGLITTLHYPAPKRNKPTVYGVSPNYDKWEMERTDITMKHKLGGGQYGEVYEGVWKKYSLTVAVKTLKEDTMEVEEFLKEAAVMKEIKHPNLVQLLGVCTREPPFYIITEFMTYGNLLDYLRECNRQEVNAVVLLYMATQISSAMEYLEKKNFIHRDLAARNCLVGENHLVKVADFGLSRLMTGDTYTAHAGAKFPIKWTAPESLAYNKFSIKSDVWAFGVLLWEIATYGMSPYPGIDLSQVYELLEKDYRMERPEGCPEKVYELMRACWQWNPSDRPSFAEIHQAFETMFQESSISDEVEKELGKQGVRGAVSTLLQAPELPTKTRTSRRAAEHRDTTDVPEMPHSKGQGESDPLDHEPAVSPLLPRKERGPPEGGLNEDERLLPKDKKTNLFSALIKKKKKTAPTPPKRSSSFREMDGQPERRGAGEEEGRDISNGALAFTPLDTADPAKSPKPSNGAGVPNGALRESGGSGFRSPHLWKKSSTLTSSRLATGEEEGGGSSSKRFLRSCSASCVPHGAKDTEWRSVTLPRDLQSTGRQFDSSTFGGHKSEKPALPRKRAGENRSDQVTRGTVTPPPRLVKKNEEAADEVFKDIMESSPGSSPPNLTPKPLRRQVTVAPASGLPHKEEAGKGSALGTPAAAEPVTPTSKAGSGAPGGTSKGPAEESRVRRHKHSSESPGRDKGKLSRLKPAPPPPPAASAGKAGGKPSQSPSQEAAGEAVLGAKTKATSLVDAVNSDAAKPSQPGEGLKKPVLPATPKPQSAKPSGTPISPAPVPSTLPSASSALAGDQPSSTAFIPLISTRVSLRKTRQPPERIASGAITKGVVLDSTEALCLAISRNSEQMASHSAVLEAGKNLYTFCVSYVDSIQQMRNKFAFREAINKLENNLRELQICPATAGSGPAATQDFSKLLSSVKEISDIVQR

[13] = biological target: Proto-oncogene tyrosine-protein kinase Src (Homo sapiens, UniProt P12931); experiment: Inhibition of Src
Chain of Proto-oncogene tyrosine-protein kinase Src (P12931 2-536 limits assumed): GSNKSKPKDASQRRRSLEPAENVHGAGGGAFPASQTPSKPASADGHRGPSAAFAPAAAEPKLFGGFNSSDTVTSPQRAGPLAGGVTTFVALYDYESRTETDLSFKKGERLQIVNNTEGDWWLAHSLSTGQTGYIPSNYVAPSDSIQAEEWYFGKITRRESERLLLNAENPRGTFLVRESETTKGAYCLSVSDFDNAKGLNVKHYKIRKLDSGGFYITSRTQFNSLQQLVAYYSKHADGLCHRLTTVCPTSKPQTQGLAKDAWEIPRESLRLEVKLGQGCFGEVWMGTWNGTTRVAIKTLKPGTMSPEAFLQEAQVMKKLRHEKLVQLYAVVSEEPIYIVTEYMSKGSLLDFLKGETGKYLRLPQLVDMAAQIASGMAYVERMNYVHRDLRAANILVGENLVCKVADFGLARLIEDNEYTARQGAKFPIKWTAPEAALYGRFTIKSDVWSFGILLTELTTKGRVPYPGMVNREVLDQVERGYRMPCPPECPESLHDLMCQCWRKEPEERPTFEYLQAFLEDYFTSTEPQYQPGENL

[14] = Inhibition of PKA

Chain of Tyrosine-protein kinase Lck (Homo sapiens) (P06239 2-509 limits assumed): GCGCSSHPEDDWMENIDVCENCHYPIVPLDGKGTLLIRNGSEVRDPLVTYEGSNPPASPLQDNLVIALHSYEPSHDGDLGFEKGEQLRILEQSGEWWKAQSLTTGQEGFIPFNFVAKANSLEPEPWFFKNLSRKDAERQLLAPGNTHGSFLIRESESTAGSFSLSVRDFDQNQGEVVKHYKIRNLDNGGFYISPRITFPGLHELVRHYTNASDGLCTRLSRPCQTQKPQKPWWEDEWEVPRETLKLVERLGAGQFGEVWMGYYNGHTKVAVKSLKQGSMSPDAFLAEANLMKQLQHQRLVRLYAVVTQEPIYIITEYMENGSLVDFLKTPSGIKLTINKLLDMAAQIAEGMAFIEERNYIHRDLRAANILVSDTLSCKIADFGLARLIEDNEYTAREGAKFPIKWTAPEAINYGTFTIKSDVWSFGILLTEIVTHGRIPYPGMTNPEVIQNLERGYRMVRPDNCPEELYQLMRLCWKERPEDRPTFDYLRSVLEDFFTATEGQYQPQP

SMILES: NC(=O)c1c(-c2ccc(Oc3ccccc3)cc2)[nH]c(C(=O)c2ccccc2C(F)(F)F)c1N
- C50 [1]: 3.5 nM
- IC50 [2]: 68 nM

SMILES: NC(=O)c1c(-c2ccc(Oc3ccccc3)cc2)[nH]c(C(=O)c2c(F)cccc2F)c1N
- IC50 [3]: > 10000 nM
- C50 [1]: 1.3 nM
- IC50 [4]: > 10000 nM
- Ratio IC50 [5]: > 3
- IC50 [2]: 31 nM
- IC50 [6]: > 10000 nM
- IC50 [7]: > 10000 nM
- IC50 [8]: 4.5 nM
- IC50 [9]: > 10000 nM
- IC50 [10]: > 10000 nM
- Ratio IC50 [11]: > 17
- IC50 [12]: > 10000 nM
- IC50 [13]: 23 nM
- IC50 [14]: > 10000 nM

SMILES: NC(=O)c1c(-c2ccc(OCc3c(Cl)cccc3Cl)cc2)[nH]c(C(=O)c2c(F)cccc2F)c1N
- C50 [1]: > 100 nM
- IC50 [2]: >1000 nM

SMILES: COc1ccc(-c2[nH]c(C(=O)c3c(F)cccc3F)c(N)c2C(N)=O)cc1
- C50 [1]: > 100 nM

SMILES: CN(Cc1c(Cl)cccc1Cl)c1ccc(-c2[nH]c(C(=O)c3c(F)cccc3F)c(N)c2C(N)=O)cc1
- C50 [1]: 92 nM
- IC50 [2]: >1000 nM

SMILES: Cc1cccc(Cl)c1CNc1ccc(-c2[nH]c(C(=O)c3c(F)cccc3F)c(N)c2C(N)=O)cc1
- C50 [1]: 3.6 nM
- IC50 [2]: 56 nM

SMILES: NC(=O)c1c(-c2ccc(Oc3ccccc3)cc2)[nH]c(C(=O)c2ccc(Br)cc2)c1N
- C50 [1]: 5.9 nM

SMILES: Cc1cccc(C(=O)c2[nH]c(-c3ccc(Oc4ccccc4)cc3)c(C(N)=O)c2N)c1C
- C50 [1]: 2.6 nM
- IC50 [2]: 110 nM

SMILES: Cc1cc(C)cc(C(=O)c2[nH]c(-c3ccc(Oc4ccccc4)cc3)c(C(N)=O)c2N)c1
- C50 [1]: 13 nM

SMILES: NC(=O)c1c(-c2ccc(Oc3ccccc3)cc2)[nH]c(C(=O)c2ccccc2)c1N
- C50 [1]: 11 nM

SMILES: NC(=O)c1c(-c2ccc(Oc3ccccc3)cc2)[nH]c(C(=O)c2ccccc2Cl)c1N
- C50 [1]: 1.8 nM
- IC50 [2]: 69 nM

SMILES: NC(=O)c1c(-c2ccc(Oc3ccccc3)cc2)[nH]c(C(=O)c2ccc(Oc3ccccc3)cc2)c1N
- C50 [1]: 49 nM

SMILES: NC(=O)c1c(-c2ccc(NCc3ccccc3)cc2)[nH]c(C(=O)c2c(F)cccc2F)c1N
- C50 [1]: 6.4 nM

SMILES: Cc1ccc(C(=O)c2[nH]c(-c3ccc(Oc4ccccc4)cc3)c(C(N)=O)c2N)cc1
- C50 [1]: 2.8 nM
- IC50 [2]: 180 nM

SMILES: NC(=O)c1c(-c2ccc(NC(=O)c3ccccc3)cc2)[nH]c(C(=O)c2c(F)cccc2F)c1N
- C50 [1]: > 100 nM

SMILES: NC(=O)c1c(-c2ccc(Oc3ccccc3)cc2)[nH]c(C(=O)c2ccc(Cl)cc2Cl)c1N
- C50 [1]: 2.3 nM

SMILES: NC(=O)c1c(-c2ccc(NCC3CCCCC3)cc2)[nH]c(C(=O)c2c(F)cccc2F)c1N
- C50 [1]: 74 nM

SMILES: NC(=O)c1c(-c2ccc(Oc3ccccc3)cc2)[nH]c(C(=O)c2cc(Cl)cc(Cl)c2)c1N
- C50 [1]: 38 nM

SMILES: NC(=O)c1c(-c2ccc(NCc3c(Cl)cccc3Cl)cc2)[nH]c(C(=O)c2c(F)cccc2F)c1N
- C50 [1]: 0.92 nM
- IC50 [2]: 31 nM

SMILES: Cc1ccc(C)c(C(=O)c2[nH]c(-c3ccc(Oc4ccccc4)cc3)c(C(N)=O)c2N)c1
- C50 [1]: 10 nM

SMILES: NC(=O)c1c(-c2ccc(Oc3ccccc3)cc2)[nH]c(C(=O)c2cccc(Br)c2)c1N
- C50 [1]: 6.2 nM

SMILES: NC(=O)c1c(-c2ccc(N)cc2)[nH]c(C(=O)c2c(F)cccc2F)c1N
- C50 [1]: > 100 nM
- IC50 [2]: >1000 nM

SMILES: Cc1ccccc1C(=O)c1[nH]c(-c2ccc(Oc3ccccc3)cc2)c(C(N)=O)c1N
- C50 [1]: 2.7 nM
- IC50 [2]: 180 nM

SMILES: NC(=O)c1c(-c2ccc(NCc3cc(Cl)ccc3Cl)cc2)[nH]c(C(=O)c2c(F)cccc2F)c1N
- C50 [1]: 93 nM

SMILES: NC(=O)c1c(-c2ccc(Oc3ccccc3)cc2)[nH]c(C(=O)c2ccccc2Br)c1N
- C50 [1]: 2.5 nM
- IC50 [2]: 150 nM

SMILES: NC(=O)c1c(-c2ccc(Oc3ncccn3)cc2)[nH]c(C(=O)c2c(F)cccc2F)c1N
- C50 [1]: > 100 nM

SMILES: Cc1ccc(C(=O)c2[nH]c(-c3ccc(Oc4ccccc4)cc3)c(C(N)=O)c2N)c(C)c1
- C50 [1]: 1.8 nM

SMILES: NC(=O)c1c(-c2ccc(Oc3ccccc3)cc2)[nH]c(C(=O)c2cccc(F)c2)c1N
- C50 [1]: 5 nM

SMILES: NC(=O)c1c(-c2ccc(Oc3ccccc3)cc2)[nH]c(C(=O)c2cccc(Cl)c2)c1N
- C50 [1]: 6.3 nM

SMILES: NC(=O)c1c(-c2ccc(OCc3ccccc3)cc2)[nH]c(C(=O)c2c(F)cccc2F)c1N
- C50 [1]: 6.1 nM
- IC50 [2]: >1000 nM

SMILES: NC(=O)c1c(-c2ccc(Oc3ccccc3)cc2)[nH]c(C(=O)c2ccc(Cl)cc2)c1N
- C50 [1]: 7 nM

SMILES: NC(=O)c1c(-c2ccc(Oc3ccccc3)cc2)[nH]c(C(=O)c2ccc(F)cc2)c1N
- C50 [1]: 10 nM

SMILES: NC(=O)c1c(-c2ccc(Oc3ccccc3)cc2)[nH]c(C(=O)c2ccccc2F)c1N
- C50 [1]: 1.5 nM

SMILES: NC(=O)c1c(-c2ccc(Oc3ccccc3)cc2)[nH]c(C(=O)c2c(F)cc(F)cc2F)c1N
- C50 [1]: 1.8 nM
- IC50 [2]: 62 nM

SMILES: COc1ccccc1C(=O)c1[nH]c(-c2ccc(Oc3ccccc3)cc2)c(C(N)=O)c1N
- C50 [1]: 9.4 nM

SMILES: NC(=O)c1c(-c2ccc(Oc3ccccc3)cc2)[nH]c(C(=O)c2cc(Cl)ccc2Cl)c1N
- C50 [1]: 19 nM

SMILES: Cc1cccc(C(=O)c2[nH]c(-c3ccc(Oc4ccccc4)cc3)c(C(N)=O)c2N)c1
- C50 [1]: 4 nM
- IC50 [2]: 420 nM

SMILES: NC(=O)c1c(-c2ccc(Oc3ccccc3)cc2)[nH]c(C(=O)c2cccc(Cl)c2Cl)c1N
- C50 [1]: 1.2 nM
- IC50 [2]: 45 nM
